From ChEMBL document CHEMBL4673181, “An investigation of the antileishmanial properties of semi-synthetic saponins” (RSC Med Chem, 2020)

Assays:
Leishmania mexicana [1] = assay: Antileishmanial activity against axenic amastigote stage of Leishmania mexicana (MNYC/BZ/62/M379) assessed as induction of parasite killing incubated for 24 hrs by alamar blue dye based fluorescence analysis; assay type: functional; conditions: read-out: ED50 (the source's name)
How it was run: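 L. mexicana axenic amastigotes (from promastigotes by pH/temperature shift; Schneider's with 20% HIFBS) at 4x10⁵ mL⁻¹, exposed to three-fold dilutions from 50 μM to 0.21 μM for 24 h at 33 °C in sealed plates. alamarBlue then added for another 24 h, fluorescence read at 560/600 nm. Amphotericin B (50 μM) positive, DMSO negative control. Duplicates on four occasions, EC₅₀ fitted.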

Leishmania mexicana [2] = assay: Antileishmanial activity against axenic amastigote stage of Leishmania mexicana (MNYC/BZ/62/M379) assessed as inhibition of parasite proliferation at 50 uM incubated for 24 hrs by alamar blue dye based fluorescence analysis; assay type: functional
How it was run: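 Primary single-point screen at 50 μM, in duplicate. Axenic L. mexicana amastigotes at 4x10⁵ mL⁻¹ incubated with compound 24 h at 33 °C in sealed plates, then alamarBlue for a further 24 h at the same temperature. Viability read by fluorescence at 560/600 nm against amphotericin B (50 μM) and DMSO controls.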

Compound	EC50 (Leishmania mexicana [1])	inhibition at 50 µM (Leishmania mexicana [2])
CC1(C)CC[C@]2(C(=O)OCc3ccccc3)CC[C@]3(C)C(=CC[C@@H]4[C@@]5(C)CC[C@H](O)[C@@](C)(CO)[C@@H]5CC[C@]43C)[C@@H]2C1	> 50 µM	≥ 95%
CC1(C)CC[C@]2(C(=O)OCc3ccccc3[N+](=O)[O-])CC[C@]3(C)C(=CC[C@@H]4[C@@]5(C)CC[C@H](O)[C@@](C)(CO)[C@@H]5CC[C@]43C)[C@@H]2C1	> 50 µM	≥ 95%
CC1(C)CC[C@]2(C(=O)OCCC3OCCCO3)CC[C@]3(C)C(=CC[C@@H]4[C@@]5(C)CC[C@H](O)[C@@](C)(CO)[C@@H]5CC[C@]43C)[C@@H]2C1	> 50 µM	≥ 95%
CC1(C)CC[C@]2(C(=O)O)CC[C@]3(C)C(=CC[C@@H]4[C@@]5(C)CC[C@H](O[C@@H]6OC[C@H](O)[C@H](O)[C@H]6O)[C@@](C)(CO)[C@@H]5CC[C@]43C)[C@@H]2C1	> 50 µM	≥ 95%
CC1(C)CC[C@]2(NC(=O)NCCN3CCCC3)CC[C@]3(C)C(=CC[C@@H]4[C@@]5(C)CC[C@@H]6OC(C)(C)OC[C@@]6(C)[C@@H]5CC[C@]43C)[C@@H]2C1	> 50 µM	≥ 95%
CCOC(=O)[C@]12CCC(C)(C)C[C@H]1C1=CC[C@@H]3[C@@]4(C)CC[C@H](O)[C@@](C)(CO)[C@@H]4CC[C@@]3(C)[C@]1(C)CC2	> 50 µM	≥ 95%
CC1(C)CC[C@]2(CO)CC[C@]3(C)C(=CC[C@@H]4[C@@]5(C)CC[C@@H]6O[C@H]([C@H](O)[C@@H](O)[C@@H](O)CO)OC[C@@]6(C)[C@@H]5CC[C@]43C)[C@@H]2C1		≥ 95%
COC(=O)[C@]12CCC(C)(C)C[C@H]1C1=CC[C@@H]3[C@@]4(C)CC[C@@H]5O[C@H](CC6O[C@H]([C@H](C)O)[C@@H](O)[C@@H]6O)OC[C@@]5(C)[C@@H]4CC[C@@]3(C)[C@]1(C)CC2 (some centres undefined)	> 50 µM	≥ 95%
C[C@H]1O[C@H](C[C@@H]2OC[C@@]3(C)[C@@H]4CC[C@]5(C)[C@H](CC=C6[C@@H]7CC(C)(C)CC[C@]7(C(=O)O)CC[C@]65C)[C@@]4(C)CC[C@@H]3O2)[C@H](O)[C@@H](O)[C@@H]1O	> 50 µM	≥ 95%
CC1(C)CC[C@]2(NC(=O)N3CCC[C@H]3CN3CCCC3)CC[C@]3(C)C(=CC[C@@H]4[C@@]5(C)CC[C@@H]6OC(C)(C)OC[C@@]6(C)[C@@H]5CC[C@]43C)[C@@H]2C1	> 50 µM	≥ 95%
CC1(C)CC[C@]2(NC(=O)N3CCCNCC3)CC[C@]3(C)C(=CC[C@@H]4[C@@]5(C)CC[C@@H]6OC(C)(C)OC[C@@]6(C)[C@@H]5CC[C@]43C)[C@@H]2C1	> 50 µM	≥ 95%
CC1(C)CC[C@]2(NC(=O)NCCN)CC[C@]3(C)C(=CC[C@@H]4[C@@]5(C)CC[C@@H]6OC(C)(C)OC[C@@]6(C)[C@@H]5CC[C@]43C)[C@@H]2C1	> 50 µM	≥ 95%
CC1(C)CC[C@]2(CO)CC[C@]3(C)C(=CC[C@@H]4[C@@]5(C)CC[C@@H]6O[C@H]([C@H](O)[C@@H](O)[C@H](O)CO)OC[C@@]6(C)[C@@H]5CC[C@]43C)[C@@H]2C1	> 50 µM	≥ 95%
CC1(C)CC[C@]2(NC(=O)O)CC[C@]3(C)C(=CC[C@@H]4[C@@]5(C)CC[C@@H]6O[C@H](C[C@H]7O[C@H](CO)[C@@H](O)[C@H](O)[C@@H]7O)OC[C@@]6(C)[C@@H]5CC[C@]43C)[C@@H]2C1	> 50 µM	≥ 95%
CC1(C)CC[C@]2(CO)CC[C@]3(C)C(=CC[C@@H]4[C@@]5(C)CC[C@@H]6O[C@H]([C@H](O)[C@@H](O)[C@H](O)[C@H](O)CO)OC[C@@]6(C)[C@@H]5CC[C@]43C)[C@@H]2C1	> 50 µM	≥ 95%
